Data taken from ChEMBL document CHEMBL3580644, “Synthesis of piperlongumine analogues and discovery of nuclear factor erythroid 2-related factor 2 (Nrf2) activators as potential neuroprotective agents” (J Med Chem, 2015).
The source made the active and inactive calls. The rule behind the calls is not given here.

Key:
PC-12 [1] = test: Induction of antioxidant defense system in rat PC12 cells assessed as increase in NQO1 activity level incubated for 24 hrs by DCPIP dye reduction based spectrophotometry; assay type: functional, cell-based
Outline: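 NQO1: PC12 lysate in RIPA buffer, 5 μg protein into 20 mM Tris-HCl pH 7.4, 200 μM NADH, 40 μM DCPIP; A600 decrease read every 8 s for 2 min at room temperature ± 20 μM dicoumarol; dicoumarol-inhibitable rate used, expressed as % of DMSO control. Cells pretreated 24 h; stress lines then 500 μM H2O2 or 200 μM 6-OHDA 12 h.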

PC-12 [2] = test: Induction of antioxidant genes expression in rat PC12 cells assessed as increase in TrxR1 activity at 10 and 20 uM incubated for 20 hrs by TRFS-green dye based fluorescent microscopy; assay type: functional, cell-based
Outline: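 PC12 cells 2×10^5/well, 24 h, then compound 20 h; TRFS-green added to 10 μM final and incubated 4 h at 37 °C in the dark; green fluorescence intensity imaged by fluorescence microscopy as relative cellular TrxR activity.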

PC-12 [3] = test: Induction of antioxidant genes expression in rat PC12 cells assessed as increase in TrxR1 mRNA level at 20 uM incubated for 3 hrs by qRT-PCR method; assay type: functional, cell-based
Outline: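 PC12 cells (1×10^6 per 60-mm dish) seeded 1 day, then exposed to 20 μM compound for 0, 3, 6 and 12 h. Total RNA isolated and quantified by 260/280 absorbance. Transcripts measured by qRT-PCR, normalized to GAPDH internal control, compared against 0 h control. Means ± SD of three independent experiments.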

PC-12 [4] = test: Cytoprotection activity against H2O2-induced apoptosis in rat PC12 cells assessed as reduction in caspase-3 activation at 10 and 20 uM pre-incubated for 24 hrs before H2O2 exposure for 24 hrs by colorimetric assay; assay type: functional, cell-based
Outline: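 Lysed in RIPA buffer (pH 7.5), protein by Bradford; caspase-3 measured colorimetrically with Ac-DEVD-pNA substrate, expressed as % of control; mean ± SD, three independent experiments.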

PC-12 [5] = test: Induction of antioxidant defense system in rat PC12 cells assessed as increase in GSH level incubated for 24 hrs; assay type: functional, cell-based
Outline: (§1)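 Total glutathione: cells extracted in KPE buffer (0.1% Triton X-100, 0.6% sulfosalicylic acid, 5 mM EDTA, 0.1 M PBS pH 7.5), sonicated on ice, centrifuged 3000 g 4 min at 4 °C; supernatant assayed enzymatically. PC12 cells 1×10^6 in 60-mm dishes, compound 24 h; stress lines add 500 μM H2O2 or 200 μM 6-OHDA 12 h.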

[6] = target: T1, Nuclear factor erythroid 2-related factor 2 (Rattus norvegicus) (UniProt O54968); test: Induction of Nrf2-mediated antioxidant genes expression in rat PC12 cells assessed as increase in NQO1 protein expression at 10 and 20 uM incubated for 20 hrs by Western blotting method; assay type: cell-based; conditions: PC-12
T1 sequence (whole entry): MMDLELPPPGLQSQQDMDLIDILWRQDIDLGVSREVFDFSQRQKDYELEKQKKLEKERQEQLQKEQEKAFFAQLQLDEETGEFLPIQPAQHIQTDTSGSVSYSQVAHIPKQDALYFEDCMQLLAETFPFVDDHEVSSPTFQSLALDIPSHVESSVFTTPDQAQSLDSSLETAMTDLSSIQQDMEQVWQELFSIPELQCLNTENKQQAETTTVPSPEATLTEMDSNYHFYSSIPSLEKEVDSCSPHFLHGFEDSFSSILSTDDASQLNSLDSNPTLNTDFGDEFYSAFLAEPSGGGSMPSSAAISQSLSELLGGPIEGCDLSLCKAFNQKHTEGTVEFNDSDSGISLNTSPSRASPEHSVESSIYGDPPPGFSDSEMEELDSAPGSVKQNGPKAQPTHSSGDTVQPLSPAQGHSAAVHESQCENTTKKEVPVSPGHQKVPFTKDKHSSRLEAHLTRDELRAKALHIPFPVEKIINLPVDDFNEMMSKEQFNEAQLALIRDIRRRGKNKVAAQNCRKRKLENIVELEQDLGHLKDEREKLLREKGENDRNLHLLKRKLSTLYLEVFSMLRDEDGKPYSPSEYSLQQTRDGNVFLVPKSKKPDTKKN

PC-12 [7] = test: Cytoprotection activity against H2O2-induced apoptosis in rat PC12 cells assessed as reduction in apoptotic nuclei levels at 10 and 20 uM pre-incubated for 24 hrs before H2O2 exposure for 5 hrs by Hoechst 33342 staining based fluorescent microscopy; assay type: functional, cell-based
Outline: (§2)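 PC12 cells seeded 2×10^5/well, grown 1 day, pretreated with compound 24 h, then medium replaced with fresh medium containing 200 μM 6-OHDA or 500 μM H2O2 for 5 h; Hoechst 33342 added at 5 μg/mL final; condensed, brightly fluorescent nuclei counted as apoptotic under fluorescence microscopy.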

PC-12 [8] = test: Reduction in cytosolic Nrf2 protein level in rat PC12 cells at 20 uM incubated for 2 to 8 hrs by Western blotting method; assay type: functional, cell-based
Outline: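 Seeded at 1×10^6 cells per 60-mm dish for 24 h, PC12 cells were treated with 20 μM compound for 0, 2, 4 and 8 h. Whole-cell, cytosolic and nuclear protein extracts were then prepared and Nrf2 probed by Western blot.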

PC-12 [9] = test: Cytoprotection activity against 6-OHDA-induced oxidative stress in rat PC12 cells assessed as TrxR1 activity at pre-incubated for 24 hrs before 6-OHDA exposure for 12 hrs by Escherichia coli Trx based assay; assay type: functional, cell-based
Outline: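 Cellular TrxR activity: extract with 20 μg protein incubated 30 min at 37 °C in 100 mM Tris-HCl pH 7.4 containing 0.3 mM insulin, 660 μM NADPH, 3 mM EDTA, 4 μM E. coli Trx; stopped with 1 mM DTNB in 6 M guanidine-HCl pH 8.0; A412 minus Trx-free blank; % of DMSO control.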

PC-12 [10] = test: Cytoprotection activity against 6-OHDA-induced apoptosis in rat PC12 cells assessed as reduction in apoptotic nuclei levels at 10 and 20 uM pre-incubated for 24 hrs before 6-OHDA exposure for 5 hrs by Hoechst 33342 staining based fluorescent microscopy; assay type: functional, cell-based; outline: as §2
PC-12 [11] = test: Cytoprotection activity against H2O2-induced cytotoxicity in rat PC12 cells assessed as increase in cell viability pre-incubated for 24 hrs before H2O2 exposure for 12 hrs by MTT assay; assay type: functional, cell-based
PC-12 [12] = test: Cytoprotection activity against H2O2-induced oxidative stress in rat PC12 cells assessed as GSH level at pre-incubated for 24 hrs before H2O2 exposure for 12 hrs; assay type: functional, cell-based; outline: as §1
[13] = Cytotoxicity against rat PC12 cells assessed as reduction in cell viability at 20 uM incubated for 24 hrs by MTT assay; assay type: cell-based; conditions: pc-12, 24 h
[14] = Antioxidant activity assessed as ABTS radical scavenging activity at 20 uM incubated for 30 mins by spectrophotometry; assay type: physicochemical; conditions: 0.5 h
PC-12 [15] = test: Cytoprotection activity against 6-OHDA-induced oxidative stress in rat PC12 cells assessed as reduction in ROS generation at 10 and 20 uM pre-incubated for 24 hrs before 6-OHDA exposure for 5 hrs by DCFH-DA dye based fluorescent microscopy; assay type: functional, cell-based

Activity [6]	Activity [14]	SMILES	Activity (PC-12 [1])	Activity (PC-12 [2])	Activity (PC-12 [3])	Activity (PC-12 [4])	Activity (PC-12 [5])	Activity (PC-12 [7])	Activity (PC-12 [8])	Activity (PC-12 [9])	Activity (PC-12 [10])	Activity (PC-12 [11])	Activity (PC-12 [12])	Activity [13]	Activity (PC-12 [15])
Active	Not Active	COc1cc(/C=C/C(=O)N2CCCCC2=O)cc(OC)c1OC	Active	Active	Active	Dose-dependent effect	Active	Active	Active	Active	Active	Dose-dependent effect	Active	Non-toxic	Dose-dependent effect
Active	Not Active	COc1ccc(/C=C/C(=O)N2CCCC2=O)cc1	Active	Active	Active	Dose-dependent effect	Active	Active	Active	Active	Active	Dose-dependent effect	Active	Non-toxic	Dose-dependent effect
